In experiment [1] the test system is CCRF-CEM. Nature of the experiment: (§1) In vitro cytotoxicity against CCRF-CEM T lymphoblastoid cells. The format is functional, Homo sapiens. Also on record: concentration or dose not given beside the values. Summed up:
(§2)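 Cells were grown for 72 h at a constant compound concentration of 10 µM, then counted. Growth inhibition is given relative to cell counts in control cultures grown in medium without compound. Lines: mouse L1210 and L929, human HeLaS3 and CCRF-CEM.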

Experiment [2] relates to CCRF-CEM. The experiment can be described thus: Inhibition of Human immunodeficiency virus (HIV) -1 III B strain induced cytopathicity in CEM cell line. It counts as functional, cell-based. Summed up:
(§3)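 CEM cells were infected with 100 CCID50 per mL of HIV-1 (IIIB) or HIV-2 (ROD). Cells were seeded into wells containing dilutions of compound and incubated 4 days at 37 °C. CEM giant cell formation was then examined microscopically.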
(Protection from cytopathic effect is a common read-out in antiviral testing.)

In experiment [3] the test system is CCRF-CEM. The experiment can be described thus: Inhibition of Human immunodeficiency virus (HIV)-2 ROD strain induced cytopathicity in CEM cell line. The format is functional, cell-based. Summed up: as §3
Experiment [4] relates to Moloney murine sarcoma virus. Nature of the experiment: Inhibition of moloney sarcoma virus (MSV) induced cytopathicity in C3H/3T3 embryo fibroblast cells. It counts as functional, organism-based. Put shortly:
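C3H/3T3 murine embryo fibroblasts were seeded in 48-well plates and infected 24 h later with 80 focus-forming units of MSV. MSV stock was prepared from tumours in NMRI mice. Virus adsorbed for 10-120 min at 37 °C, then fresh medium with compound dilutions was added. Transformation was examined microscopically after 6 days.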

The subject of experiment [5] is E6SM. Nature of the experiment: Inhibition of Herpes simplex virus-1, KOS strain induced cytopathicity in E6SM cell line. It counts as functional, cell-based. The conditions noted are these: Homo sapiens. Summed up:
(§4)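 Inhibition of virus-induced cytopathicity in confluent cell cultures in 96-well plates inoculated with 100 CCID50 of virus; 1 CCID50 is the virus dose infecting 50% of cultures. EC50 is based on reduction of cytopathicity.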

The subject of experiment [6] is E6SM. Nature of the experiment: Inhibition of Herpes simplex virus-2 (G strain) induced cytopathicity in E6SM cell line. It counts as functional, cell-based. The conditions noted are these: Homo sapiens. Put shortly:
as §4

Experiment [7] has as its system E6SM. The experiment can be described thus: Inhibition of thymidine kinase deficient Herpes simplex virus-1 VMW 1837 strain induced cytopathicity in E6SM cell line. The format is functional, cell-based. To be noted: Homo sapiens. Put shortly:
as §4

The subject of the next experiment is Human alphaherpesvirus 3. The experiment can be described thus: Inhibition of Thymidine kinase deficient (TK-) Varicella-Zoster virus (VZV) 07/1 strain induced cytopathicity n HEL cell line. The format is functional, organism-based. To be noted: Human alphaherpesvirus 3, tk-07, HEL. Summed up:
as §4

Experiment [8] has as its system HEL. Nature of the experiment: Inhibition of Thymidine kinase deficient (TK-) Varicella-Zoster virus (VZV) YS/R strain induced cytopathicity in HEL cell line. It counts as functional, cell-based. The conditions noted are these: Homo sapiens. Summed up: as §4
For experiment [9], the system named is HEL. The experiment can be described thus: Inhibition of Varicella-Zoster virus (VZV) OKA strain induced cytopathicity in HEL cell line. The conditions noted are these: Homo sapiens. The format is functional, cell-based. Summed up:
as §4

In experiment [10] the test system is HEL. The experiment can be described thus: Inhibition of Varicella-Zoster virus (VZV) YS strain induced cytopathicity in HEL cell line. The conditions noted are these: Homo sapiens. It counts as functional, cell-based. Summed up:
as §4

In another experiment the test system is HeLa. The experiment can be described thus: In vitro cytotoxicity against human cervix carcinoma HeLa S3 cells. Set-up: concentration or dose not given beside the values. The format is functional. Summed up:
as §2

The test system of experiment [11] is L929. The experiment can be described thus: (§5) In vitro cytotoxicity against murine L929 cells. It counts as functional, Mus musculus. Also on record: concentration or dose not given beside the values. Summed up:
as §2

For experiment [12], the system named is L1210. The experiment can be described thus: (§6) In vitro cytotoxicity against L1210 mouse leukemia cells. Set-up: concentration or dose not given beside the values. The format is functional. Put shortly: as §2
The subject of experiment [13] is CCRF-CEM. The experiment is described as §1. It counts as functional, Homo sapiens. Put shortly: as §2
The subject of experiment [14] is L929. Described as §5. The format is functional, Mus musculus. Summed up:
as §2

For experiment [15], the system named is L1210. Described as §6. It counts as functional. Put shortly:
as §2

Structures are written as SMILES. In brackets after ≈: the same amount, converted by molar mass.

For orientation: EC50 means the concentration that produces a half-maximal response.

Turning to `Cc1cc(=O)n(CCOCP(=O)(O)O)c(N)n1`, the Control with CCRF-CEM [1] was 100%; in the experiment on HeLa it was 83%; with L929 [11], 81%; in the experiment with L1210 [12], 95%. The EC50 in the experiment with CCRF-CEM [2] was above 100 µg/mL; in the experiment with CCRF-CEM [3], above 100 µg/mL; in experiment [4], 122 µg/mL (≈ 464 µM); with E6SM [5], above 400 µg/mL; in the experiment with E6SM [6], above 400 µg/mL; with E6SM [7], above 400 µg/mL. The half-maximal effective concentration (EC50) with Human alphaherpesvirus 3, in the experiment with HEL [8], in the experiment with HEL [9] and in the experiment with HEL [10] was above 50 µg/mL each time.
On to `CN(C)c1cc(OCCOCP(=O)(O)O)nc(N)n1`, for which the Control in the experiment with CCRF-CEM [1] was 104%; in the experiment on HeLa, 89%; in the experiment with L929 [11], 104%; with L1210 [12], 88%. Also, the EC50 was above 100 µg/mL in the experiment with CCRF-CEM [2]; above 100 µg/mL with CCRF-CEM [3]; 133 µg/mL (≈ 455 µM) in [4]; above 400 µg/mL with E6SM [5]; above 400 µg/mL in the experiment with E6SM [6]; above 400 µg/mL with E6SM [7]. Moreover, the EC50 in the experiment with Human alphaherpesvirus 3, with HEL [8], in the experiment with HEL [9] and with HEL [10] was above 50 µg/mL throughout.
Take `Nc1ncnc2c1ncn2CCOCP(=O)(O)O` [ADEFOVIR]: the EC50 came out at 1.8 µg/mL (≈ 6.59 µM) in the experiment on CCRF-CEM [2]; 2.5 µg/mL (≈ 9.15 µM) in the experiment on CCRF-CEM [3]; 0.25 µg/mL (≈ 0.915 µM) in experiment [4]; 7 µg/mL (≈ 25.6 µM) with E6SM [5]; 7 µg/mL (≈ 25.6 µM) in the experiment on E6SM [6]; 7 µg/mL (≈ 25.6 µM) in the experiment on E6SM [7]. Besides, the EC50 in the experiment on Human alphaherpesvirus 3, in the experiment with HEL [8], in the experiment on HEL [9] and in the experiment with HEL [10] was 10 µg/mL (≈ 36.6 µM) each time.
For the molecule `CC(C)OP(=O)(COCCOc1cc(N)ncn1)OC(C)C`, the EC50 in the experiment with CCRF-CEM [2] was above 20 µg/mL; in the experiment on CCRF-CEM [3], above 20 µg/mL; in the experiment on E6SM [5], above 400 µg/mL; in the experiment on E6SM [6], above 400 µg/mL; in the experiment on E6SM [7], above 400 µg/mL; with Human alphaherpesvirus 3 it was above 50 µg/mL. Besides, the EC50 in the experiment with HEL [8], in the experiment on HEL [9] and with HEL [10] was above 50 µg/mL throughout.
As for `CN(C)c1cc(=O)n(CCOCP(=O)(O)O)c(N)n1`, the Control in the experiment on CCRF-CEM [1] is listed as 98%; with HeLa, 92%; in the experiment with L929 [11], 99%; with L1210 [12] it was 90%. The 50% effective concentration (EC50) was above 100 µg/mL in the experiment on CCRF-CEM [2]; above 100 µg/mL in the experiment on CCRF-CEM [3]; 105 µg/mL (≈ 359 µM) in experiment [4]; above 80 µg/mL in the experiment with E6SM [5]; above 80 µg/mL in the experiment with E6SM [6]; above 80 µg/mL with E6SM [7]. Moreover, the EC50 with Human alphaherpesvirus 3, with HEL [8], in the experiment on HEL [9] and with HEL [10] was above 50 µg/mL throughout.
Consider `CN(C)c1cc(O)nc(N)n1`, for which the EC50 was above 100 µg/mL in the experiment with CCRF-CEM [2]; above 100 µg/mL in the experiment on CCRF-CEM [3]; 132 µg/mL (≈ 856 µM) in [4]; above 400 µg/mL in the experiment on E6SM [5]; above 400 µg/mL with E6SM [6]; above 400 µg/mL in the experiment on E6SM [7]. Also, the EC50 with Human alphaherpesvirus 3, in the experiment on HEL [8], in the experiment with HEL [9] and with HEL [10] was above 50 µg/mL throughout.
`Nc1cc(O)nc(SCCOCP(=O)(O)O)n1`: the EC50 in the experiment on CCRF-CEM [2] was above 100 µg/mL; in the experiment with CCRF-CEM [3] it was above 100 µg/mL; in [4] it was 72 µg/mL (≈ 256 µM); in the experiment with E6SM [5], 240 µg/mL (≈ 853 µM); in the experiment with E6SM [6] it was above 400 µg/mL; with E6SM [7], above 400 µg/mL. Further, the EC50 in the experiment with Human alphaherpesvirus 3, with HEL [8], in the experiment with HEL [9] and with HEL [10] was above 50 µg/mL each time.
As for `Nc1nc(OCCOCP(=O)(O)O)cc(=O)n1CCOCP(=O)(O)O`, the Control turned out to be 101% in the experiment with CCRF-CEM [13], 72% in the experiment with HeLa, 77% in the experiment with L929 [14] and 80% with L1210 [15]. Further, the EC50 with CCRF-CEM [2] is above 100 µg/mL; with CCRF-CEM [3], above 100 µg/mL; in [4] it was 107 µg/mL (≈ 265 µM); with E6SM [5] it was above 400 µg/mL; in the experiment with E6SM [6], above 400 µg/mL; with E6SM [7] it was above 400 µg/mL. Also, the EC50 with Human alphaherpesvirus 3, in the experiment on HEL [8], in the experiment with HEL [9] and in the experiment on HEL [10] was above 50 µg/mL throughout.
For `Nc1nc(OCCOCP(=O)(O)O)cc(OCCOCP(=O)(O)O)n1`, the Control in the experiment with CCRF-CEM [1] worked out at 109%; with HeLa, 72%; with L929 [11], 56%; with L1210 [12], 77%. Further, the half-maximal effective concentration (EC50) in the experiment on CCRF-CEM [2] is 57 µg/mL (≈ 141 µM); in the experiment with CCRF-CEM [3], 80 µg/mL (≈ 198 µM); in experiment [4], 43 µg/mL (≈ 107 µM); in the experiment with E6SM [5], 240 µg/mL (≈ 595 µM); in the experiment on E6SM [6], above 400 µg/mL; with E6SM [7], 240 µg/mL (≈ 595 µM). The EC50 was above 50 µg/mL with Human alphaherpesvirus 3, above 50 µg/mL with HEL [8], 50 µg/mL (≈ 124 µM) in the experiment on HEL [9] and above 50 µg/mL with HEL [10].

The record behind these values is ChEMBL document CHEMBL1135936, “6-[2-(Phosphonomethoxy)alkoxy]pyrimidines with antiviral activity” (J Med Chem, 2002).
